Drawing on ChEMBL document CHEMBL3580573, “Ibogan, tacaman, and cytotoxic bisindole alkaloids from tabernaemontana. Cononusine, an iboga alkaloid with unusual incorporation of a pyrrolidone moiety” (J Nat Prod, 2015), this text covers IC50 and Activity for ten compounds.

Test [1] deals with KB. The experiment in a line: Cytotoxicity against vincristine-sensitive human KB cells assessed as growth inhibition after 72 hrs by MTT assay. Format: functional, cell-based. For orientation: Formazan colour is commonly taken as a measure of viable cells.
The test system of test [2] is KB. The test can be described thus: Cytotoxicity against vincristine-resistant human KB cells assessed as growth inhibition after 72 hrs by MTT assay. It is filed as functional, cell-based.
In test [3] the test system is KB. The experiment in a line: Cytotoxicity against vincristine-resistant human KB cells assessed as growth inhibition after 72 hrs by MTT assay in presence of vincristine. It is filed as functional, cell-based.
Test [4] deals with MDA-MB-468. The test can be described thus: Induction of apoptosis in human MDA-MB-468 cells assessed as late apoptotic cells at 2 times IC50 after 48 hrs by annexin V-FITC/propidium iodide staining-based flow cytometric analysis (reference value: 3.65%). Format: functional.
A further test relates to MCF7. The test can be described thus: Cytotoxicity against human MCF7 cells assessed as growth inhibition after 72 hrs by MTT assay. Format: functional, cell-based. Conditions: MCF7, 72 h.
In test [5] the test system is MDA-MB-468. The experiment in a line: Induction of apoptosis in human MDA-MB-468 cells assessed as early apoptotic cells at 2 times IC50 after 48 hrs by annexin V-FITC/propidium iodide staining-based flow cytometric analysis (reference value: 3.24%). It is filed as functional.
Test [6] relates to HCT-116. The test can be described thus: Cytotoxicity against human HCT116 cells assessed as growth inhibition after 72 hrs by MTT assay. As to conditions: HCT-116, 72 h. It is filed as functional, cell-based.
The test system of test [7] is MDA-MB-468. The test can be described thus: Cell cycle arrest in human MDA-MB-468 cells assessed as accumulation at pre-G1 phase at IC50 to 2 times IC50 after 48 hrs relative to control. It is filed as functional. Put shortly:
(§1)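 Cells were exposed for 48 h, then analysed by flow-cytometric cell cycle profiling. Pre-G1 events were scored and compared with untreated control, with significance at p < 0.05.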

Test [8] deals with HCT-116. The test can be described thus: Induction of apoptosis in human HCT116 cells assessed as late apoptotic cells at 2 times IC50 after 48 hrs by annexin V-FITC/propidium iodide staining-based flow cytometric analysis (reference value: 2.27%). It is filed as functional. In general terms: In flow cytometry, cells or beads pass a laser one at a time.
In test [9] the test system is HCT-116. The experiment in a line: Induction of apoptosis in human HCT116 cells assessed as necrotic cells at 2 times IC50 after 48 hrs by annexin V-FITC/propidium iodide staining-based flow cytometric analysis (reference value: 1.84%). It is filed as functional.
The test system of test [10] is MDA-MB-468. The experiment in a line: Induction of apoptosis in human MDA-MB-468 cells assessed as early apoptotic cells at IC50 after 48 hrs by annexin V-FITC/propidium iodide staining-based flow cytometric analysis (reference value: 3.24%). Format: functional.
For test [11], the system named is MDA-MB-468. The experiment in a line: Induction of apoptosis in human MDA-MB-468 cells assessed as viable cells at IC50 after 48 hrs by annexin V-FITC/propidium iodide staining-based flow cytometric analysis (reference value: 92.9%). Format: functional.
Test [12] relates to MDA-MB-468. The experiment in a line: Cytotoxicity against human MDA-MB-468 cells assessed as growth inhibition after 72 hrs by MTT assay. Format: functional, cell-based. Conditions: MDA-MB-468, 72 h.
Test [13] deals with HCT-116. The test can be described thus: Induction of apoptosis in human HCT116 cells assessed as early apoptotic cells at IC50 after 48 hrs by annexin V-FITC/propidium iodide staining-based flow cytometric analysis (reference value: 1.45%). Format: functional.
In test [14] the test system is HCT-116. The experiment in a line: Induction of apoptosis in human HCT116 cells assessed as viable cells at IC50 after 48 hrs by annexin V-FITC/propidium iodide staining-based flow cytometric analysis (reference value: 94.4%). It is filed as functional.
The subject of another test is HT-29. The experiment in a line: Cytotoxicity against human HT-29 cells assessed as growth inhibition after 72 hrs by MTT assay. Format: functional, cell-based. Conditions: HT-29, 72 h.
In test [15] the test system is MDA-MB-468. The experiment in a line: Induction of apoptosis in human MDA-MB-468 cells assessed as viable cells at 2 times IC50 after 48 hrs by annexin V-FITC/propidium iodide staining-based flow cytometric analysis (reference value: 92.9%). Format: functional.
For test [16], the system named is HCT-116. The test can be described thus: Cell cycle arrest in human HCT116 cells assessed as accumulation at pre-G1 phase at IC50 to 2 times IC50 after 48 hrs relative to control. It is filed as functional. The method in brief:
as §1

Test [17] concerns HCT-116. The experiment in a line: Induction of apoptosis in human HCT116 cells assessed as necrotic cells at IC50 after 48 hrs by annexin V-FITC/propidium iodide staining-based flow cytometric analysis (reference value: 1.84%). It is filed as functional.
Test [18] concerns MDA-MB-468. The experiment in a line: Induction of apoptosis in human MDA-MB-468 cells assessed as necrotic cells at IC50 after 48 hrs by annexin V-FITC/propidium iodide staining-based flow cytometric analysis (reference value: 0.25%). Format: functional.
The test system of test [19] is HCT-116. The experiment in a line: Induction of apoptosis in human HCT116 cells assessed as viable cells at 2 times IC50 after 48 hrs by annexin V-FITC/propidium iodide staining-based flow cytometric analysis (reference value: 94.4%). Format: functional.
The subject of test [20] is MDA-MB-468. The test can be described thus: Induction of apoptosis in human MDA-MB-468 cells assessed as necrotic cells at 2 times IC50 after 48 hrs by annexin V-FITC/propidium iodide staining-based flow cytometric analysis (reference value: 0.25%). It is filed as functional.
In another test the test system is A549. The test can be described thus: Cytotoxicity against human A549 cells assessed as growth inhibition after 72 hrs by MTT assay. It is filed as functional, cell-based. As to conditions: A549, 72 h.
Test [21] relates to HCT-116. The test can be described thus: Induction of apoptosis in human HCT116 cells assessed as early apoptotic cells at 2 times IC50 after 48 hrs by annexin V-FITC/propidium iodide staining-based flow cytometric analysis (reference value: 1.45%). It is filed as functional.
Test [22] concerns HCT-116. The test can be described thus: Induction of apoptosis in human HCT116 cells assessed as late apoptotic cells at IC50 after 48 hrs by annexin V-FITC/propidium iodide staining-based flow cytometric analysis (reference value: 2.27%). It is filed as functional.
In test [23] the test system is MDA-MB-468. The test can be described thus: Induction of apoptosis in human MDA-MB-468 cells assessed as late apoptotic cells at IC50 after 48 hrs by annexin V-FITC/propidium iodide staining-based flow cytometric analysis (reference value: 3.65%). Format: functional.

Usually IC50 stands for the midpoint of a concentration-inhibition curve. On to `CC[C@H]1C[C@H]2C[C@H]3c4[nH]c5cc(C6CCC(=O)N6)c(OC)cc5c4CCN(C2)[C@@H]13` (stereo partly specified), for which the IC50 with KB [1], in the test on KB [2] and in the test with KB [3] was more than 25 µg/mL throughout.

Turning to `CC[C@H]1C[C@H]2C[C@@H]3[C@H]1N(C2)C[C@@H](O)[C@@]31Nc2ccc(OC)cc2C1=O`, the concentration for half-maximal inhibition (IC50) in the test with KB [1] is more than 25 µg/mL; with KB [2] it was more than 25 µg/mL; in the test on KB [3], 53.2 µM.

With `C/C=C1/CN2[C@H]3C[C@H]1C1(C(=O)OC)C[C@]4(C[C@@H]21)c1ccccc1N(C)[C@H]34` (stereo partly specified), the 50% inhibitory concentration (IC50) is more than 25 µg/mL in the test on KB [1], more than 25 µg/mL in the test with KB [2] and 2.62 µM in the test on KB [3].

Turning to `CC[C@]1(O)C[C@@H]2CC(=O)n3c4c(c5ccccc53)CCN(C1)[C@@H]42`, the 50% inhibitory concentration (IC50) in the test with KB [1], in the test on KB [2] and with KB [3] was more than 25 µg/mL each time.

Regarding `CC[C@H]1C[C@H]2C[C@H]3c4[nH]c5ccc(OC)cc5c4C(=O)CN(C2)[C@@H]13`, the 50% inhibitory concentration (IC50) in the test with KB [1], in the test with KB [2] and in the test on KB [3] was more than 25 µg/mL each time.

As for `C/C=C1/C[N+]2(CCl)CC[C@]34C(=C(C=O)[C@H]1C[C@@H]32)Nc1ccccc14.[Cl-]` (stereo partly specified), the IC50 in the test with KB [1], in the test with KB [2] and in the test on KB [3] was more than 25 µg/mL in each case.

Turning to `C/C=C1/CN(C)[C@H]2Cc3c([nH]c4ccccc34)[C@@H](c3cc4[nH]c5c(c4cc3OC)CCN3C[C@H]4C[C@H](CC)[C@H]3[C@H]5C4)C[C@H]1[C@]2(CO)C(=O)OC`, the Activity is given as 13.8% in the test with MDA-MB-468 [4]; 21.4% in the test on MDA-MB-468 [5]; 35% with MDA-MB-468 [7]; 72.4% in the test on HCT-116 [8]; 14.5% in the test with HCT-116 [9]; 3.95% in the test with MDA-MB-468 [10]. The Activity is 90.1% with MDA-MB-468 [11]; 6.98% with HCT-116 [13]; 79.6% with HCT-116 [14]; 63.1% in the test with MDA-MB-468 [15]; 80% in the test on HCT-116 [16]; 3% in the test with HCT-116 [17]. The Activity in the test on MDA-MB-468 [18] is 0.18%; in the test with HCT-116 [19], 4.85%; with MDA-MB-468 [20], 1.68%; in the test with HCT-116 [21], 8.25%; in the test on HCT-116 [22], 11.4%; in the test with MDA-MB-468 [23], 5.76%. Also, the IC50 was determined as 4.19 µM in the test with MCF7; 2.91 µM with HCT-116 [6]; 2.77 µM in the test with MDA-MB-468 [12]; 1.39 µM in the test with KB [1]; 2.57 µM with HT-29; 1.21 µM in the test with KB [2]. In addition, the 50% inhibitory concentration (IC50) with KB [3] worked out at 0.98 µM; in the test on A549 it was 3.06 µM.

As to `C/C=C1/CN[C@H]2Cc3c([nH]c4ccccc34)[C@@H](c3cc4[nH]c5c(c4cc3OC)CCN3C[C@H]4C[C@H](CC)[C@H]3[C@H]5C4)C[C@H]1[C@@H]2C(=O)OC`, the Activity is 32% with MDA-MB-468 [4]; 42.5% in the test with MDA-MB-468 [5]; 35% with MDA-MB-468 [7]; 43.7% in the test on HCT-116 [8]; 46.4% in the test with HCT-116 [9]; 3.7% in the test on MDA-MB-468 [10]. The Activity in the test with MDA-MB-468 [11] came out at 93%; in the test with HCT-116 [13], 7.76%; with HCT-116 [14] it was 21.9%; in the test on MDA-MB-468 [15], 22.8%; with HCT-116 [16] it was 80%; in the test on HCT-116 [17] it was 48.4%. The Activity was 0.17% in the test with MDA-MB-468 [18]; 6.4% in the test on HCT-116 [19]; 2.68% in the test with MDA-MB-468 [20]; 3.5% in the test on HCT-116 [21]; 22% in the test on HCT-116 [22]; 3.15% with MDA-MB-468 [23]. In addition, the IC50 was found to be 3.23 µM with MCF7; 2.03 µM in the test on HCT-116 [6]; 0.7 µM in the test on MDA-MB-468 [12]; 0.95 µM in the test on KB [1]; 1.58 µM in the test on HT-29; 1.11 µM in the test on KB [2]. Besides, the IC50 is 1.2 µM with KB [3] and 2.83 µM in the test with A549.

For `C/C=C1/CN(C)[C@H]2Cc3c([nH]c4ccccc34)[C@@H](c3cc4[nH]c5c(c4cc3OC)CCN3C[C@H]4C[C@H](CC)[C@H]3[C@H]5C4)C[C@H]1[C@@H]2C(=O)OC`, the concentration for half-maximal inhibition (IC50) in the test on KB [1] was 1.53 µM; in the test with KB [2] it was 0.98 µM; in the test with KB [3] it was 0.8 µM.

On to `C/C=C1/CN(C)[C@H]2Cc3c([nH]c4ccccc34)[C@@H](c3cc4c(cc3OC)C(=O)[C@@]3(CCN5C[C@H]6C[C@H](CC)[C@H]5[C@H]3C6)N4)C[C@H]1[C@@H]2C(=O)OC`, for which the half-inhibitory concentration (IC50) in the test on KB [1] was found to be 1.06 µM; in the test with KB [2] it was 1.06 µM; in the test with KB [3], 1.21 µM.
